The record followed here is ChEMBL document CHEMBL1127395, “Synthesis and antimicrobial activity of novel 3-[(aminopyrimidiniumyl)thio]methyl cephalosporins” (1994).

≈ marks a conversion by molar mass, not a printed value.

In the first experiment the test system is Escherichia coli. As to the kind of experiment: In vitro minimum inhibitory concentration for Escherichia coli (ATCC-10536) by agar dilution method. The class given is functional. The following applies: Escherichia coli; read-out: MIC. The essentials: (§1)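 Two-fold serial dilutions of each compound dispersed in Mueller-Hinton agar; plates spot-inoculated with 2 μL of standard test strain at 10^7 CFU/mL, incubated 37 °C for 20 h; MIC read as lowest concentration inhibiting growth.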
For orientation: In agar dilution the substance is mixed into plates at graded concentrations.
In the case of `CC(C)(O/N=C(\C(=O)NC1C(=O)N2C(C(=O)[O-])=C(CSc3nc(N)cc(N)[n+]3-c3ccc(O)cc3)CSC12)c1cnc(N)s1)C(=O)O` (centres undefined), the MIC (usually the least concentration at which growth counts as inhibited) was 0.25 µg/mL (≈ 0.356 µM).

For the compound `Cc1cc(C)nc(SCC2=C(C(=O)O)N3C(=O)C(NC(=O)/C(=N\OC(C)(C)C(=O)O)c4cnc(N)s4)C3SC2)n1` (centres undefined), the MIC came to 0.5 µg/mL (≈ 0.823 µM).

In another experiment the test system is Serratia marcescens. The experiment can be described thus: In vitro minimum inhibitory concentration for Serratia marcescens (ATCC-27117) by agar dilution method. The class given is functional. The following applies: Serratia marcescens; read-out: MIC. In short, it runs like this:
as §1
As for `CC(C)(O/N=C(\C(=O)NC1C(=O)N2C(C(=O)[O-])=C(CSc3nc(N)cc(N)[n+]3-c3ccc(O)cc3)CSC12)c1cnc(N)s1)C(=O)O` (centres undefined), the MIC was found to be 0.5 µg/mL (≈ 0.712 µM).

`Cc1cc(C)nc(SCC2=C(C(=O)O)N3C(=O)C(NC(=O)/C(=N\OC(C)(C)C(=O)O)c4cnc(N)s4)C3SC2)n1` (centres undefined): the MIC stood at 2 µg/mL (≈ 3.29 µM).

Another experiment deals with Klebsiella pneumoniae. As to the kind of experiment: In vitro minimum inhibitory concentration for Klebsiella pneumoniae (ATCC-10031) by agar dilution method. Format: functional. The following applies: Klebsiella pneumoniae; read-out: MIC.
In the case of `CC(C)(O/N=C(\C(=O)NC1C(=O)N2C(C(=O)[O-])=C(CSc3nc(N)cc(N)[n+]3-c3ccc(O)cc3)CSC12)c1cnc(N)s1)C(=O)O` (centres undefined), the MIC was 0.13 µg/mL (≈ 0.185 µM).

For the compound `Cc1cc(C)nc(SCC2=C(C(=O)O)N3C(=O)C(NC(=O)/C(=N\OC(C)(C)C(=O)O)c4cnc(N)s4)C3SC2)n1` (centres undefined), the MIC was determined as 0.5 µg/mL (≈ 0.823 µM).

For another experiment, the system named is Citrobacter freundii. As to the kind of experiment: In vitro minimum inhibitory concentration for Citrobacter freundii (ATCC-8090) by agar dilution method. Format: functional. Particulars: Citrobacter freundii; read-out: MIC. The essentials: as §1
Take `CC(C)(O/N=C(\C(=O)NC1C(=O)N2C(C(=O)[O-])=C(CSc3nc(N)cc(N)[n+]3-c3ccc(O)cc3)CSC12)c1cnc(N)s1)C(=O)O` (centres undefined): the MIC worked out at 0.25 µg/mL (≈ 0.356 µM).

For the compound `Cc1cc(C)nc(SCC2=C(C(=O)O)N3C(=O)C(NC(=O)/C(=N\OC(C)(C)C(=O)O)c4cnc(N)s4)C3SC2)n1` (centres undefined), the MIC is 0.5 µg/mL (≈ 0.823 µM).

A further experiment has as its system Proteus vulgaris. The experiment can be described thus: In vitro minimum inhibitory concentration for Proteus vulgaris (ATCC-6059) by agar dilution method. The following applies: Proteus vulgaris; read-out: MIC. The class given is functional. In short, it runs like this:
as §1
Turning to `CC(C)(O/N=C(\C(=O)NC1C(=O)N2C(C(=O)[O-])=C(CSc3nc(N)cc(N)[n+]3-c3ccc(O)cc3)CSC12)c1cnc(N)s1)C(=O)O` (centres undefined), the MIC was determined as 0.13 µg/mL (≈ 0.185 µM).

Take `Cc1cc(C)nc(SCC2=C(C(=O)O)N3C(=O)C(NC(=O)/C(=N\OC(C)(C)C(=O)O)c4cnc(N)s4)C3SC2)n1` (centres undefined): the MIC was found to be 0.25 µg/mL (≈ 0.411 µM).

The next experiment concerns Salmonella typhimurium. As to the kind of experiment: In vitro minimum inhibitory concentration for Salmonella Typhimurium (ATCC-14028) by agar dilution method. The class given is functional, Salmonella enterica subsp. enterica serovar Typhimurium. The following applies: Salmonella enterica; read-out: MIC. The essentials:
as §1
For `CC(C)(O/N=C(\C(=O)NC1C(=O)N2C(C(=O)[O-])=C(CSc3nc(N)cc(N)[n+]3-c3ccc(O)cc3)CSC12)c1cnc(N)s1)C(=O)O` (centres undefined), the MIC stood at 0.5 µg/mL (≈ 0.712 µM).

`Cc1cc(C)nc(SCC2=C(C(=O)O)N3C(=O)C(NC(=O)/C(=N\OC(C)(C)C(=O)O)c4cnc(N)s4)C3SC2)n1` (centres undefined): the MIC came out at 4 µg/mL (≈ 6.58 µM).

The subject of the next experiment is Pseudomonas aeruginosa. As to the kind of experiment: In vitro minimum inhibitory concentration for Pseudomonas aeruginosa (ATCC-27853) by agar dilution method. The class given is functional. The following applies: Pseudomonas aeruginosa; read-out: MIC. In short, it runs like this: as §1
Take `CC(C)(O/N=C(\C(=O)NC1C(=O)N2C(C(=O)[O-])=C(CSc3nc(N)cc(N)[n+]3-c3ccc(O)cc3)CSC12)c1cnc(N)s1)C(=O)O` (centres undefined): the MIC turned out to be 1 µg/mL (≈ 1.42 µM).

Turning to `Cc1cc(C)nc(SCC2=C(C(=O)O)N3C(=O)C(NC(=O)/C(=N\OC(C)(C)C(=O)O)c4cnc(N)s4)C3SC2)n1` (centres undefined), the MIC is 32 µg/mL (≈ 52.7 µM).

A further experiment relates to Staphylococcus epidermidis. The experiment can be described thus: In vitro minimum inhibitory concentration for Staphylococcus epidermidis (ATCC-12228) by agar dilution method. Format: functional. Particulars: Staphylococcus epidermidis; read-out: MIC. The essentials: as §1
Regarding `CC(C)(O/N=C(\C(=O)NC1C(=O)N2C(C(=O)[O-])=C(CSc3nc(N)cc(N)[n+]3-c3ccc(O)cc3)CSC12)c1cnc(N)s1)C(=O)O` (centres undefined), the MIC came to 2 µg/mL (≈ 2.85 µM).

In the case of `Cc1cc(C)nc(SCC2=C(C(=O)O)N3C(=O)C(NC(=O)/C(=N\OC(C)(C)C(=O)O)c4cnc(N)s4)C3SC2)n1` (centres undefined), the MIC came out at 8 µg/mL (≈ 13.2 µM).

For the next experiment, the system named is Enterobacter cloacae. The experiment can be described thus: In vitro minimum inhibitory concentration for Enterobacter cloacae (ATCC-27508) by agar dilution method. Format: functional. The following applies: Enterobacter cloacae; read-out: MIC. The essentials: as §1
`CC(C)(O/N=C(\C(=O)NC1C(=O)N2C(C(=O)[O-])=C(CSc3nc(N)cc(N)[n+]3-c3ccc(O)cc3)CSC12)c1cnc(N)s1)C(=O)O` (centres undefined): the MIC is 0.06 µg/mL (≈ 0.0855 µM).

As to `Cc1cc(C)nc(SCC2=C(C(=O)O)N3C(=O)C(NC(=O)/C(=N\OC(C)(C)C(=O)O)c4cnc(N)s4)C3SC2)n1` (centres undefined), the MIC was 0.5 µg/mL (≈ 0.823 µM).

Another experiment concerns Pseudomonas aeruginosa. The experiment can be described thus: In vitro minimum inhibitory concentration for Pseudomonas aeruginosa (ATCC 10145) by agar dilution method. The class given is functional.
Conditions: not given
The essentials:
as §1
For the compound `CC(C)(O/N=C(\C(=O)NC1C(=O)N2C(C(=O)[O-])=C(CSc3nc(N)cc(N)[n+]3-c3ccc(O)cc3)CSC12)c1cnc(N)s1)C(=O)O` (centres undefined), the MIC was 2 µg/mL (≈ 2.85 µM).

In turn, `Cc1cc(C)nc(SCC2=C(C(=O)O)N3C(=O)C(NC(=O)/C(=N\OC(C)(C)C(=O)O)c4cnc(N)s4)C3SC2)n1` (centres undefined) gave an MIC of 64 µg/mL (≈ 105 µM).

Another experiment concerns Klebsiella aerogenes. The experiment can be described thus: In vitro minimum inhibitory concentration for Enterobacter aerogenes (ATCC-29751) by agar dilution method. The class given is functional. Particulars: Klebsiella aerogenes; read-out: MIC. The essentials:
as §1
With `CC(C)(O/N=C(\C(=O)NC1C(=O)N2C(C(=O)[O-])=C(CSc3nc(N)cc(N)[n+]3-c3ccc(O)cc3)CSC12)c1cnc(N)s1)C(=O)O` (centres undefined), the MIC turned out to be 2 µg/mL (≈ 2.85 µM).

Regarding `Cc1cc(C)nc(SCC2=C(C(=O)O)N3C(=O)C(NC(=O)/C(=N\OC(C)(C)C(=O)O)c4cnc(N)s4)C3SC2)n1` (centres undefined), the MIC is 8 µg/mL (≈ 13.2 µM).

A further experiment concerns Staphylococcus aureus. As to the kind of experiment: In vitro minimum inhibitory concentration for Staphylococcus aureus (ATCC 6538p) by agar dilution method. Format: functional. The following applies: Staphylococcus aureus, ATCC 6538p; read-out: MIC. In short, it runs like this: as §1
For `CC(C)(O/N=C(\C(=O)NC1C(=O)N2C(C(=O)[O-])=C(CSc3nc(N)cc(N)[n+]3-c3ccc(O)cc3)CSC12)c1cnc(N)s1)C(=O)O` (centres undefined), the MIC worked out at 4 µg/mL (≈ 5.7 µM).

As for `Cc1cc(C)nc(SCC2=C(C(=O)O)N3C(=O)C(NC(=O)/C(=N\OC(C)(C)C(=O)O)c4cnc(N)s4)C3SC2)n1` (centres undefined), the MIC came out at 32 µg/mL (≈ 52.7 µM).
